Assay results from different studies.
Organism: Plasmodium falciparum
Observed: parasite growth

| SMILES | assay | system | setting | IC50 |
| --- | --- | --- | --- | --- |
| CCCCCCOc1ccc2c(=O)c3c([nH]c2c1)CCCC3 | SYBR Green | D6 | 72 h, blood stage | 0.447 nM |
| CN(Cc1cnc2nc(N)nc(N)c2n1)c1ccc(C(=O)N[C@@H](CCC(=O)O)C(=O)O)cc1 |  | NF54 | blood stage | 51.5 nM |
| CC1=C(C)/C(=C/c2cc(Cc3ccc(Cl)cc3)c(C)[nH]2)N=C1c1ccc[nH]1 | SYBR Green | D6 | 72 h, blood stage | 602 nM |
| N=C(CC(O)c1cc2c(F)cc(F)cc2c2cc(C(F)(F)F)ccc12)Nc1ccc(F)c(F)c1 (stereo not shown) | ELISA | 3D7 | 72 h, blood stage | 7.2 nM |
| CCCCCCCCCCCCCCCCCC(=O)O | SYBR Green | 3D7 | 48 h, blood stage | 7.66 µg/mL |
| N=C(CC(O)c1cc2cccnc2c2cccnc12)Nc1ccc(F)cc1 (stereo not shown) | ELISA | DD2 | 72 h, drug-resistant strain, blood stage | 8780 nM |
| Cc1ccc(N(c2ccc(NC(=O)CN(C)c3ccccc3N3CCCC3=O)cc2)C(C)C)cc1 | SYBR Green | DD2 | blood stage | 2.74 nM |
| CO[C@H]1C[C@H](O[C@@H]2/C(C)=C/C[C@@H]3C[C@@H](C[C@]4(CC[C@H](C)[C@@H](C5CCCCC5)O4)O3)OC(=O)[C@@H]3C=C(C)/C(=N/O)[C@H]4OC/C(=C\C=C\[C@@H]2C)[C@]43O)O[C@@H](C)[C@@H]1O | SYBR Green | 3D7 | blood stage | 553 nM |
| N=C(CC(O)c1nc2ccccc2c2ccc(Cl)cc12)Nc1ccc(F)cc1 (stereo not shown) | ELISA | 3D7 | 72 h, blood stage | 18.7 nM |
| CC1=C(C)/C(=C/c2cc(-c3ccc(OC(F)(F)F)cc3)c(C)[nH]2)N=C1c1ccc[nH]1 | SYBR Green | D6 | 72 h, blood stage | > 2500 nM |
| CNCC[C@H](Oc1cccc2ccccc12)c1cccs1 | SYBR Green | 3D7 | blood stage | 233 nM |
| COC1=C(OC)/C(=C/c2[nH]c(Cc3ccc(Cl)cc3)cc2Cc2ccc(Cl)cc2)N=C1c1ccc[nH]1 | SYBR Green | D6 | 72 h, blood stage | > 2500 nM |
| N=C(CC(O)c1nc2ccccc2c2ccc(Br)cc12)Nc1ccc(F)cc1 (stereo not shown) | ELISA | DD2 | 72 h, drug-resistant strain, blood stage | 46.3 nM |
| COC1=CC(c2ccc[nH]2)=N/C1=C\c1[nH]c(Cc2ccc(OC(F)(F)F)cc2)cc1Cc1ccc(OC(F)(F)F)cc1 | SYBR Green | D6 | 72 h, blood stage | 25.2 nM |
| CCN(CC)CCCC(C)Nc1ccnc2cc(Cl)ccc12 (stereo not shown) | ELISA | 3D7 | 72 h, blood stage | 3.3 nM |
| COc1ccc2cc1Oc1ccc(cc1)C[C@H]1c3c(cc4c(c3Oc3cc5c(cc3OC)CCN(C)[C@@H]5C2)OCO4)CCN1C |  | NF54 | blood stage | 188 nM |
| Cc1[nH]c(/C=C2\N=C(c3ccc[nH]3)C=C2OCc2ccccc2)cc1Cc1ccc(OC(F)(F)F)cc1 | SYBR Green | D6 | 72 h, blood stage | 9.63 nM |
| CCN(CC)CCCC(C)Nc1ccnc2cc(Cl)ccc12 (stereo not shown) |  | NF54 | blood stage | 11.7 nM |
| N=C(CC(O)c1nc2cc(F)ccc2c2ccc(F)cc12)Nc1ccc(F)cc1 (stereo not shown) | ELISA | 3D7 | 72 h, blood stage | 407 nM |
| CCOC1=CC(c2ccc[nH]2)=N/C1=C\c1cc(Cc2ccc(Cl)cc2)c(C)[nH]1 | SYBR Green | D6 | 72 h, blood stage | 4.92 nM |
| N=C(CC(O)c1nc2ccccc2c2ccccc12)Nc1ccc(F)cc1 (stereo not shown) | ELISA | 3D7 | 72 h, blood stage | 123 nM |
| CCCCCCCCNC(C)C(O)c1ccc(SC(C)C)cc1 (stereo not shown) | SYBR Green | 3D7 | blood stage | 807 nM |
